The text below walks through data of ChEMBL document CHEMBL1145811, “Synthesis and antibacterial activity of a novel series of acylides: 3-O-(3-pyridyl)acetylerythromycin A derivatives” (J Med Chem, 2003).

As usually defined, the Cmax is the peak of the concentration-time curve. As usually defined, the AUC is concentration integrated over time. Usually ED50 stands for the dose at which the effect has come halfway, by size or by number of responders. The low end stands for greater potency, the high end for weaker potency.

≈ marks a conversion by molar mass, not a printed value.

Data set [1] is described as follows: Maximum concentration in the lung of mice following a single oral dose of 10 mg/kg (data represent mean in 3 mice). More on the design: dose 10 mg/kg, route oral. The note with it: mouse. It counts as ADME, organism-based. The procedure, abridged:
(§1)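 Mice received a single 10 mg/kg oral dose. Serum and lung were sampled for drug levels. Cmax is in µg/mL and AUC over 0–8 h is in µg·h/mL. Values are the mean of three mice.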

Data set [2] is described as follows: Maximum concentration in the serum of mice following a single oral dose of 10 mg/kg (data represent mean in 3 mice). It counts as ADME, organism-based. Also noted: dose 10 mg/kg, route oral. The note with it: mouse. The method in brief: as §1
A short description of data set [3]: Area under the curve was determined for the compound from the lung of mice following a single oral dose of 10 mg/kg (data represent mean in 3 mice). It counts as ADME, organism-based. More on the design: dose 10 mg/kg, route oral. The conditions noted are these: mouse, read-out: AUC 0-8. The method in brief:
as §1

Data set [4] in a line: Area under the curve was determined for the compound from the serum of mice following a single oral dose of 10 mg/kg (data represent mean in 3 mice). It counts as ADME, organism-based. Also noted: dose 10 mg/kg, route oral. The note with it: mouse, read-out: AUC 0-8. The method in brief: as §1
Data set [5] relates to Haemophilus influenzae. Kind of data set: In vitro minimum inhibitory concentration for antibacterial activity against Haemophilus influenzae ATCC 33533 (ampicillin-resistant strain that produces beta-lactamase). It counts as functional. The procedure, abridged:
(§2)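 Agar dilution MIC determined by the Japan Society of Chemotherapy standard method for aerobic bacteria.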

In data set [6] the test system is Haemophilus influenzae. Kind of data set: In vitro minimum inhibitory concentration for antibacterial activity against Haemophilus influenzae ATCC 43095 (ampicillin-susceptible strain that does not produce beta-lactamase). It counts as functional. The method in brief: as §2
The subject of data set [7] is Mus musculus. Kind of data set: Effective dose in vivo, in mouse inoculated intraperitoneally with 1.47*10e3 CFU of erythromycin susceptible strain Streptococcus pneumoniae IID553. It counts as functional. The conditions noted are these: ip. The method in brief: (§3)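 Mouse protection test: mice were infected intraperitoneally with erythromycin-susceptible S. aureus Smith or S. pneumoniae IID553. Compounds were given orally 1 h after inoculation.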

The subject of data set [8] is Mus musculus. Kind of data set: Effective dose in vivo, in mouse inoculated intraperitoneally with 5.80*10e7 CFU of erythromycin susceptible strain Staphylococcus aureus Smith. It counts as functional. The conditions noted are these: ip. The method in brief:
as §3

In data set [9] the test system is Mus musculus. Kind of data set: Survival rate of mouse inoculated intraperitoneally with 5.05*10e7 CFU of erythromycin-susceptible strain Streptococcus pneumoniae IID553 after treatment with 0.3 mg of compound. It counts as functional. The procedure, abridged: (§4)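 Mouse protection test: mice were infected intraperitoneally with 5.05 × 10^7 CFU/mouse, then given the macrolide orally 1 h after inoculation. Survival was recorded as the read-out.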

Data set [10] relates to Mus musculus. The experiment in a line: Survival rate of mouse inoculated intraperitoneally with 5.05*10e7 CFU of erythromycin-susceptible strain Streptococcus pneumoniae IID553 after treatment with 3 mg of compound. It counts as functional. The method in brief:
as §4

Data set [11] relates to Staphylococcus aureus. The experiment in a line: In vitro minimum inhibitory concentration for antibacterial activity against erythromycin-susceptible strain Staphylococcus aureus […]. It counts as functional. The method in brief: (§5)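 MIC by agar dilution following the Japan Society of Chemotherapy standard method for aerobic bacteria. S. aureus 209P-JC and S. pneumoniae IID553 are erythromycin-susceptible strains.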

Data set [12] deals with Staphylococcus aureus. Kind of data set: In vitro minimum inhibitory concentration for antibacterial activity against Staphylococcus aureus B1 (inducibly MLSb-resistant strain encoded by the erm(C) gene). It counts as functional. The method in brief: as §2
In data set [13] the test system is Streptococcus pneumoniae. The experiment in a line: In vitro minimum inhibitory concentration for antibacterial activity against erythromycin susceptible strain Streptococcus pneumoniae IID553. It counts as functional.
Data set [14] concerns Streptococcus pneumoniae. Kind of data set: In vitro minimum inhibitory concentration for antibacterial activity against erythromycin-susceptible strain Streptococcus pneumoniae IID553. It counts as functional. The procedure, abridged: as §5
Data set [15] relates to Streptococcus pneumoniae. Kind of data set: In vitro minimum inhibitory concentration for antibacterial activity against Streptococcus pneumoniae 210 (efflux-resistant strain encoded by the mef(A) gene). It counts as functional. The procedure, abridged:
as §2

The subject of data set [16] is Streptococcus pneumoniae. The experiment in a line: In vitro minimum inhibitory concentration for antibacterial activity against Streptococcus pneumoniae 211 (MLSb-resistant strain encoded by the erm(B) gene). It counts as functional. The procedure, abridged: as §2
Data set [17] concerns Staphylococcus aureus. The experiment in a line: In vitro minimum inhibitory concentration for antibacterial activity against Staphylococcus aureus SR138 (constitutively MLSb-resistant strain encoded by the erm(A) gene). It counts as functional. The method in brief:
as §2

The subject of data set [18] is Staphylococcus aureus. Kind of data set: In vitro minimum inhibitory concentration for antibacterial activity against erythromycin susceptible strain Staphylococcus aureus Smith. It counts as functional.

On to `CC[C@H]1OC(=O)[C@H](C)[C@@H](O[C@H]2C[C@@](C)(OC)[C@@H](O)[C@H](C)O2)[C@H](C)[C@@H](O[C@@H]2O[C@H](C)C[C@H](N(C)C)[C@H]2O)[C@](C)(OC)C[C@@H](C)C(=O)[C@H](C)[C@@H](O)[C@]1(C)O` [CLARITHROMYCIN], for which the Cmax in data set [1] came to 14100 ng/mL; in data set [2] it was 1210 ng/mL. The AUC in [3] came to 30400 ng·h/mL; in [4] it was 1310 ng·h/mL. Besides, the MIC was 3.13 µg/mL (≈ 4.18 µM) against Haemophilus influenzae [5]; 6.25 µg/mL (≈ 8.36 µM) in the data set with Haemophilus influenzae [6]; 0.1 µg/mL (≈ 0.134 µM) against Staphylococcus aureus [11]; > 100 µg/mL against Staphylococcus aureus [12]; 0.025 µg/mL (≈ 0.0334 µM) with Streptococcus pneumoniae [13]; 0.05 µg/mL (≈ 0.0668 µM) with Streptococcus pneumoniae [14]. Moreover, the MIC in the data set on Streptococcus pneumoniae [15] was 0.78 µg/mL (≈ 1.04 µM); in the data set with Streptococcus pneumoniae [16] it was > 100 µg/mL; against Staphylococcus aureus [17] it was > 100 µg/mL; in the data set with Staphylococcus aureus [18], 0.2 µg/mL (≈ 0.267 µM). In addition, the ED50 with Mus musculus [7] turned out to be 13.5 mg/kg; in the data set with Mus musculus [8] it was 7.6 mg/kg. The Survival rate stood at 50% in the data set on Mus musculus [9] and 100% with Mus musculus [10].
On to `CC[C@H]1OC(=O)[C@H](C)[C@@H](OC(=O)Cc2cccnc2)[C@H](C)[C@@H](OC2O[C@H](C)C[C@H](N(C)C)[C@H]2O)[C@@](C)(O)C[C@@H](C)/C(=N\O)[C@H](C)[C@H]2OC(=O)O[C@@]21C` (stereo partly drawn), for which the MIC amounted to 3.13 µg/mL (≈ 4.25 µM) against Haemophilus influenzae [5]; 3.13 µg/mL (≈ 4.25 µM) in the data set on Haemophilus influenzae [6]; 0.39 µg/mL (≈ 0.53 µM) in the data set on Staphylococcus aureus [11]; 0.39 µg/mL (≈ 0.53 µM) in the data set with Staphylococcus aureus [12]; 0.025 µg/mL (≈ 0.034 µM) in the data set on Streptococcus pneumoniae [13]; 0.025 µg/mL (≈ 0.034 µM) against Streptococcus pneumoniae [14]. Besides, the MIC with Streptococcus pneumoniae [15] is 0.1 µg/mL (≈ 0.136 µM); with Streptococcus pneumoniae [16], > 100 µg/mL; against Staphylococcus aureus [17], > 100 µg/mL; in the data set on Staphylococcus aureus [18], 0.2 µg/mL (≈ 0.272 µM). The ED50 is 142 mg/kg in the data set on Mus musculus [7] and 51.6 mg/kg in the data set with Mus musculus [8].
Consider `CC[C@H]1OC(=O)[C@H](C)[C@@H](OC(=O)Cc2cccnc2)[C@H](C)[C@@H](OC2O[C@H](C)C[C@H](N(C)C)[C@H]2O)[C@@](C)(OC)C[C@@H](C)C(=O)[C@H](C)[C@@H](O)[C@]1(C)O` (stereo partly drawn), for which the MIC in the data set on Haemophilus influenzae [5] is 12.5 µg/mL (≈ 17.6 µM); in the data set with Haemophilus influenzae [6], 12.5 µg/mL (≈ 17.6 µM); against Staphylococcus aureus [11] it was 0.78 µg/mL (≈ 1.1 µM); against Staphylococcus aureus [12], 1.56 µg/mL (≈ 2.2 µM); against Streptococcus pneumoniae [13] it was 0.2 µg/mL (≈ 0.282 µM); with Streptococcus pneumoniae [14] it was 0.39 µg/mL (≈ 0.55 µM). The MIC with Streptococcus pneumoniae [15] was 0.39 µg/mL (≈ 0.55 µM); against Streptococcus pneumoniae [16] it was > 100 µg/mL; with Staphylococcus aureus [17], > 100 µg/mL; in the data set with Staphylococcus aureus [18] it was 0.78 µg/mL (≈ 1.1 µM). Besides, the ED50 with Mus musculus [7] is 40.8 mg/kg; in the data set on Mus musculus [8], 9.57 mg/kg.
In the case of `CC[C@H]1OC(=O)[C@H](C)[C@@H](OC(=O)Cc2cccnc2)[C@H](C)[C@@H](OC2O[C@H](C)C[C@H](N(C)C)[C@H]2O)[C@@](C)(OC)C[C@@H](C)/C(=N\O)[C@H](C)[C@H]2OC(=O)O[C@@]21C` (stereo partly drawn), the MIC with Haemophilus influenzae [5] was determined as 6.25 µg/mL (≈ 8.33 µM); against Haemophilus influenzae [6], 3.13 µg/mL (≈ 4.17 µM); in the data set on Staphylococcus aureus [11] it was 0.2 µg/mL (≈ 0.267 µM); against Staphylococcus aureus [12], 0.39 µg/mL (≈ 0.52 µM); with Streptococcus pneumoniae [13], 0.025 µg/mL (≈ 0.0333 µM); against Streptococcus pneumoniae [14] it was 0.025 µg/mL (≈ 0.0333 µM). Further, the MIC was 0.1 µg/mL (≈ 0.133 µM) in the data set with Streptococcus pneumoniae [15], > 100 µg/mL in the data set with Streptococcus pneumoniae [16], > 100 µg/mL in the data set with Staphylococcus aureus [17] and 0.39 µg/mL (≈ 0.52 µM) against Staphylococcus aureus [18]. Besides, the figures for the ED50 with Mus musculus [7] and with Mus musculus [8] were 47.4 mg/kg and 27.6 mg/kg, respectively.
With `CC[C@H]1OC(=O)[C@H](C)[C@@H](OC(=O)Cc2cccnc2)[C@H](C)[C@@H](OC2O[C@H](C)C[C@H](N(C)C)[C@H]2O)[C@@]2(C)C[C@@H](C)[C@H](OC(=O)O2)[C@H](C)[C@H]2OC(=O)O[C@@]21C` (stereo partly drawn), the Cmax in [1] came to 1350 ng/mL; in data set [2] it was 120 ng/mL. For the same molecule, the results for the AUC in [3] and in data set [4] were 2460 ng·h/mL and 230 ng·h/mL, respectively. Moreover, the MIC amounted to 0.78 µg/mL (≈ 1.04 µM) in the data set on Haemophilus influenzae [5]; 0.78 µg/mL (≈ 1.04 µM) in the data set with Haemophilus influenzae [6]; 0.1 µg/mL (≈ 0.134 µM) with Staphylococcus aureus [11]; 0.2 µg/mL (≈ 0.267 µM) with Staphylococcus aureus [12]; 0.025 µg/mL (≈ 0.0334 µM) in the data set on Streptococcus pneumoniae [14]; 0.1 µg/mL (≈ 0.134 µM) against Streptococcus pneumoniae [15]. The MIC with Streptococcus pneumoniae [16] is 100 µg/mL (≈ 134 µM); against Staphylococcus aureus [17], > 100 µg/mL. Further, the values for the Survival rate with Mus musculus [9] and in the data set with Mus musculus [10] were 30% and 90%, respectively.
